# Active and inactive are the calls of the source. The rule behind the calls is not given here.
# Tests used:
# U-937 [1] = assay: Inhibition of [ethanolamine-1-3H]AEA/unlabeled AEA uptake in human U937 cells preincubated for 15 mins followed by [ethanolamine-1-3H]AEA/unlabeled AEA addition and measured after 15 mins by scintillation counting method; format: functional, cell-based
# In short: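 Intact U937 cells (0.5x10⁶ per sample) in RPMI, preincubated with compound for 15 min at 37 °C. Then 1 nM [ethanolamine-1-³H]AEA plus unlabeled AEA (final 100 nM) added for 15 min. Stopped by rapid filtration and ice-cold PBS/1% BSA washes, radioactivity counted. At least three experiments in triplicate, mean ± SD.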
# Monoglyceride lipase = biological target: T1, Monoglyceride lipase (Homo sapiens, UniProt Q99685); assay: Inhibition of MAGL in human U937 cells using 2-OG containing […] as substrate preincubated for 30 mins followed by substrate addition and measured after 15 mins by liquid scintillation spectroscopic method; format: cell-based
# T1 sequence (Q99685 whole entry): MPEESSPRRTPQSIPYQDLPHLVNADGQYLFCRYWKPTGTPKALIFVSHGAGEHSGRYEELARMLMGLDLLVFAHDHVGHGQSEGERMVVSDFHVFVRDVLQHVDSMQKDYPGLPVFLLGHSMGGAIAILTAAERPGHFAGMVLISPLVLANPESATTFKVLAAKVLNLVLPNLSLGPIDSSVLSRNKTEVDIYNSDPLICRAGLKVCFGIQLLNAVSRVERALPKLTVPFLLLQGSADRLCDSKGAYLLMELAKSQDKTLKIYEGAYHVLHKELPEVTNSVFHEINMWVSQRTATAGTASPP
# In short: (§1)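 U937 cell homogenate (100 µg) in 10 mM Tris-HCl, 1 mM EDTA, pH 8, 0.1% fatty acid-free BSA. Compound at 10 µM screening concentration, 30 min at 37 °C. FAAH: 100 nM AEA with 1 nM [³H]AEA tracer. MAGL: 1 µM 2-OG with 1 nM tritiated tracer. Both 15 min at 37 °C, stopped with CHCl₃:MeOH (1:1), aqueous phase counted.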
# Cannabinoid receptor 2 = Cannabinoid receptor 2 (Homo sapiens, UniProt P34972); assay: Displacement of [3H]-CP55940 from human CB2 receptor expressed in CHO cell membranes after 90 mins
# Sequence of Cannabinoid receptor 2 (P34972 whole entry): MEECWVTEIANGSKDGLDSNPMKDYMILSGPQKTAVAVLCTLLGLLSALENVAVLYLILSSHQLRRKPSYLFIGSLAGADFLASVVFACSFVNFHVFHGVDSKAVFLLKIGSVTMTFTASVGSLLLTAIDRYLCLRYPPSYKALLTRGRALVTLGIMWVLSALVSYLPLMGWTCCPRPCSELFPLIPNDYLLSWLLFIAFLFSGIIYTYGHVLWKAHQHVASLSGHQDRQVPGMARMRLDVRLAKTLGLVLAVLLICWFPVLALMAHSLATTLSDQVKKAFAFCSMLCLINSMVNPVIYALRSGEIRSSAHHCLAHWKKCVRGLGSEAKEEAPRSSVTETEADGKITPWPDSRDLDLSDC
# In short: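 Membranes expressing hCB1 or hCB2 (stably transfected CHO) in 50 mM Tris-HCl, 2.5 mM EDTA, 5 mM MgCl₂, 0.5% fatty acid-free BSA, pH 7.4. Nonspecific binding with 10 µM […]. GF/B filtration, radioactivity counted, Ki derived. Mean ± SD, at least 3 experiments in triplicate.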
# Cannabinoid receptor 1 [2] = biological target: T2, Cannabinoid receptor 1 (Homo sapiens, UniProt P21554); assay: Displacement of [3H]-CP55940 from human CB1 receptor expressed in CHO cell membranes after 90 mins
# T2 sequence (P21554 whole entry): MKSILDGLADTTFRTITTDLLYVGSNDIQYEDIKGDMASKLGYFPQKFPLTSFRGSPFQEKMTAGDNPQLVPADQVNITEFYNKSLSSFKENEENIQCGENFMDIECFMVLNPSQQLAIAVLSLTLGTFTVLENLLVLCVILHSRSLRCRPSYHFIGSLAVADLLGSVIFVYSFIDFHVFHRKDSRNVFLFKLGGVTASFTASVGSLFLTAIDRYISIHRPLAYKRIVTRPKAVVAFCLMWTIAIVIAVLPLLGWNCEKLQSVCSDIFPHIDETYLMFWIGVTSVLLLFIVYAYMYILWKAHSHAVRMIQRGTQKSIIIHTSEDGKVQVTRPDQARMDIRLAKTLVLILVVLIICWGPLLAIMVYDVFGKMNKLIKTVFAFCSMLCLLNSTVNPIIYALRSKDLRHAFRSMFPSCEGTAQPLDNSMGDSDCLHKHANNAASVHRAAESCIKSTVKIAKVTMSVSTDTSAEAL
# U-251 = assay: Cytotoxicity against human U251MG cells assessed as decrease in cell viability at 0.6 to 40 uM after 48 hrs by MTT assay; format: functional, cell-based
# In short: (§2)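 U251MG (EMEM, 10% FBS) or U937 (RPMI 1640, 10% FBS) cells plated at 4x10³/well for 24h, then exposed to compounds (0–40 µM) for 48 h at 37°C. MTT reduction, formazan read at 595 nm. Viability as % of untreated control. Five independent experiments in triplicate, mean ± SD, ANOVA with Bonferroni.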
# [3] = biological target: T3, Monoacylglycerol lipase ABHD6 (Homo sapiens, UniProt Q9BV23); assay: Inhibition of human ABHD6 expressed in HEK293 cells using 2-OG as substrate preincubated for 30 mins followed by substrate addition and measured after 5 mins by liquid scintillation spectroscopic method; format: cell-based
# T3 sequence (Q9BV23 whole entry): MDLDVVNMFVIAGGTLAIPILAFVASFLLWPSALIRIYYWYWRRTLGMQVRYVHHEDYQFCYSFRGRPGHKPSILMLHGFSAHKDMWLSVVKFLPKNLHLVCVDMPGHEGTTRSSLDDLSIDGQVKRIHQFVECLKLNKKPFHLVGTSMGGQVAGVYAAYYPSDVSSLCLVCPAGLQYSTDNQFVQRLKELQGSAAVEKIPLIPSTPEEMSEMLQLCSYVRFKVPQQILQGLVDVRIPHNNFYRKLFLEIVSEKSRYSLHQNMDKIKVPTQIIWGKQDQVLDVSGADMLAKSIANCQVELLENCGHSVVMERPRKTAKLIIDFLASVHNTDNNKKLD
# In short: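 Homogenate (40 µg) of HEK293 cells stably transfected with hABHD6 or hABHD12, compound preincubated 30 min at 37 °C in […], 0.1% BSA, pH 7.6. DMSO vehicle; WWL70 10 µM or THL 20 µM as positive controls. 10 µM 2-OG added for 5 min at 37 °C, stopped with CHCl₃:MeOH. Aqueous phase counted; no-enzyme blanks and non-transfected HEK293 hydrolysis subtracted.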
# [4] = biological target: T4, Fatty-acid amide hydrolase 1 (Homo sapiens, UniProt O00519); assay: Inhibition of FAAH in human U937 cells using AEA containing [ethanolamine-1-3H]AEA as substrate preincubated for 30 mins followed by substrate addition and measured after 15 mins by liquid scintillation spectroscopic method; format: cell-based; in short: as §1
# T4 sequence (O00519 whole entry): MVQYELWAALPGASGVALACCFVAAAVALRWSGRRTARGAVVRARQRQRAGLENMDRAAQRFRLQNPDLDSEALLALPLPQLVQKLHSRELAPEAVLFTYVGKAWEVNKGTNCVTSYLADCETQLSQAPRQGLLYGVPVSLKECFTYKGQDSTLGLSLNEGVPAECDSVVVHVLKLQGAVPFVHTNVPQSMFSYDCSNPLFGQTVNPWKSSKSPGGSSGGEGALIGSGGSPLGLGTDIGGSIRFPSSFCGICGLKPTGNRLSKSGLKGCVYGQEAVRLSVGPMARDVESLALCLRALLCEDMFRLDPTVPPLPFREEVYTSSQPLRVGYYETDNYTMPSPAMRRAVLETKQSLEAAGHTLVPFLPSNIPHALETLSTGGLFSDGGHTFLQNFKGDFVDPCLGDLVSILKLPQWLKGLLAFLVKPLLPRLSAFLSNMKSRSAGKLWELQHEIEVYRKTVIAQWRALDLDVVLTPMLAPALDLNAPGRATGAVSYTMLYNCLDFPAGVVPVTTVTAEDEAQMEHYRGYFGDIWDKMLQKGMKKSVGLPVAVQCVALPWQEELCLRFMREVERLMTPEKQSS
# Cannabinoid receptor 1 [5] = biological target: T2, Cannabinoid receptor 1; assay: Agonist activity at CB1 receptor in human U251MG cells assessed as upregulation of MICA/B expression at 10 uM after 24 hrs by cytofluorimetric method; format: functional, cell-based
# In short: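 U251MG glioma cells seeded at 2x10⁴ cells/cm², grown 24h, washed, then exposed to vehicle or compound in complete medium for 24 h. 2x10⁵ cells stained with PE anti-MICA/B or isotype control, 20 min at 4°C, fixed in 1% formaldehyde. Flow cytometry read-out as MFI, 3 independent experiments, mean ± SD, ANOVA with Bonferroni.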
# U-937 [6] = assay: Cytotoxicity against human U937 cells assessed as decrease in cell viability at 0.6 to 40 uM after 48 hrs by MTT assay; format: functional, cell-based; in short: as §2
# Cannabinoid receptor 1 [7] = biological target: T2, Cannabinoid receptor 1; assay: Agonist activity at human CB1 receptor expressed in CHO cell membranes after 90 mins by [35S]GTPgammaS binding assay; format: functional, cell-based
Compound,IC50 (U-937 [1]) [nM],IC50 (Monoglyceride lipase) [nM],Ki (Cannabinoid receptor 2) [nM],Ki (Cannabinoid receptor 1 [2]) [nM],Activity (U-251),IC50 [3] [nM],IC50 [4] [nM],Activity (Cannabinoid receptor 1 [5]),Activity (U-937 [6]),EC50 (Cannabinoid receptor 1 [7]) [nM]
Cc1c(Br)cnc(OCc2ccc(F)cc2)c1C(=O)NC1CCCCCC1,620,> 10000,606,113,inactive,530,> 10000,Active,Active,182
Cc1c(Br)cn(Cc2ccc(F)cc2)c(=O)c1C(=O)NC1CCCCCC1,930,> 10000,3.5,2.3,inactive,> 10000,2300,Active,Active,1.4
COc1ccc(-c2cn(Cc3ccc(F)cc3)c(=O)c(C(=O)NC3CCCCCC3)c2C)cc1,280,> 10000,7.9,30.7,inactive,> 10000,1300,Active,Active,96
